# Measurements: ChEMBL document CHEMBL4257551, “Glycyrrhizic acid from licorice down-regulates inflammatory responses via blocking MAPK and PI3K/Akt-dependent NF-κB signalling pathways in TPA-induced skin inflammation” (2018)
# The source made the active and inactive calls. The rule behind the calls is not given here.
# Columns and labels:
# Mus musculus [1] = experiment: Antiinflammatory activity against TPA-induced ear edema in BALB/c mouse assessed as decrease in ear punches at 50 mM administered topically for 15 mins prior to TPA challenge and measured after 6 hrs relative to control; format: functional; parameters: scale not given: the % may be the effect or the level left
# Procedure, shortened: (§1)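 Female BALB/c mice, 4–5 weeks old, n = 3 per group. Both ears received 30 μL of test solution in DMSO:methylene chloride (20:80) at 50, 100, 150 or 200 mM. Topical TPA (30 μL, 25 μg mL⁻¹) followed 15 min later. Mice were killed at 6 h, and two 6 mm punches per animal were weighed. Controls had vehicle then acetone. Mean ± SD of six experiments in triplicate.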
# Mus musculus [2] = experiment: Antiinflammatory activity against TPA-induced ear edema in BALB/c mouse assessed as decrease in ear punches at 100 mM administered topically for 15 mins prior to TPA challenge and measured after 6 hrs relative to control; format: functional; parameters: scale not given: the % may be the effect or the level left; procedure, shortened: as §1
# Mus musculus [3] = experiment: Antiinflammatory activity against TPA-induced ear edema in BALB/c mouse assessed as decrease in ear punches at 150 mM administered topically for 15 mins prior to TPA challenge and measured after 6 hrs relative to control; format: functional; parameters: scale not given: the % may be the effect or the level left; procedure, shortened: as §1
# Mus musculus [4] = experiment: Antiinflammatory activity against TPA-induced ear edema in BALB/c mouse assessed as decrease in ear punches at 200 mM administered topically for 15 mins prior to TPA challenge and measured after 6 hrs relative to control; format: functional; parameters: scale not given: the % may be the effect or the level left; procedure, shortened: as §1
# Mus musculus [5] = experiment: Antiinflammatory activity against TPA-induced ear edema in BALB/c mouse assessed as decrease in ear punches administered topically for 15 mins prior to TPA challenge and measured after 6 hrs; format: functional, organism-based; procedure, shortened: as §1
# Mus musculus [6] = experiment: Antiinflammatory activity against TPA-induced ear edema in BALB/c mouse assessed as weight of ear punches at 200 mM administered topically for 15 mins prior to TPA challenge and measured after 3 hrs (reference value: 8.3 +/- 0.1 mg); format: functional
# Mus musculus [7] = experiment: Antiinflammatory activity against TPA-induced ear edema in BALB/c mouse assessed as weight of ear punches at 200 mM administered topically for 15 mins prior to TPA challenge and measured after 12 hrs (reference value: 12.4 +/- 0.1 mg); format: functional
# Mus musculus [8] = experiment: Antiinflammatory activity against TPA-induced ear edema in BALB/c mouse assessed as weight of ear punches at 200 mM administered topically for 15 mins prior to TPA challenge and measured after 24 hrs (reference value: 12.1 +/- 0.2 mg); format: functional
# Mus musculus [9] = experiment: Antiinflammatory activity against TPA-induced ear edema in BALB/c mouse assessed as weight of ear punches at 200 mM administered topically for 15 mins prior to TPA challenge and measured after 48 hrs (reference value: 11.4 +/- 0.3 mg); format: functional
# Mus musculus [10] = experiment: Antiinflammatory activity against TPA-induced ear edema in BALB/c mouse assessed as weight of ear punches at 200 mM, po administered 15 mins prior to TPA challenge and measured after 3 hrs (reference value: 8.3 +/- 0.1 mg); format: functional
# Mus musculus [11] = experiment: Antiinflammatory activity against TPA-induced ear edema in BALB/c mouse assessed as weight of ear punches at 200 mM, po administered 15 mins prior to TPA challenge and measured after 6 hrs (reference value: 12.5 +/- 0.3 mg); format: functional
# Mus musculus [12] = experiment: Antiinflammatory activity against TPA-induced ear edema in BALB/c mouse assessed as weight of ear punches at 200 mM, po administered 15 mins prior to TPA challenge and measured after 12 hrs (reference value: 12.4 +/- 0.1 mg); format: functional
# Mus musculus [13] = experiment: Antiinflammatory activity against TPA-induced ear edema in BALB/c mouse assessed as weight of ear punches at 200 mM, ip administered 15 mins prior to TPA challenge and measured after 3 hrs (reference value: 8.3 +/- 0.1 mg); format: functional
# Mus musculus [14] = experiment: Antiinflammatory activity against TPA-induced ear edema in BALB/c mouse assessed as weight of ear punches at 200 mM, ip administered 15 mins prior to TPA challenge and measured after 6 hrs (reference value: 12.5 +/- 0.3 mg); format: functional
# Mus musculus [15] = experiment: Antiinflammatory activity against TPA-induced ear edema in BALB/c mouse assessed as weight of ear punches at 200 mM, ip administered 15 mins prior to TPA challenge and measured after 12 hrs (reference value: 12.4 +/- 0.1 mg); format: functional
# Mus musculus [16] = experiment: Antiinflammatory activity against TPA-induced ear edema in BALB/c mouse assessed as weight of ear punches at 200 mM, ip administered 15 mins prior to TPA challenge and measured after 24 hrs (reference value: 12.1 +/- 0.2 mg); format: functional
# Mus musculus [17] = experiment: Antiinflammatory activity against TPA-induced ear edema in BALB/c mouse assessed as weight of ear punches at 200 mM, ip administered 15 mins prior to TPA challenge and measured after 48 hrs (reference value: 11.4 +/- 0.3 mg); format: functional
# Mus musculus [18] = experiment: Antiinflammatory activity against TPA-induced ear edema in BALB/c mouse assessed as decrease in weight of ear punches at 5 mg administered topically for 15 mins prior to TPA challenge and measured after 3 hrs relative to control; format: functional; parameters: scale not given: the % may be the effect or the level left
# Mus musculus [19] = experiment: Antiinflammatory activity against TPA-induced ear edema in BALB/c mouse assessed as decrease in weight of ear punches at 5 mg administered topically for 15 mins prior to TPA challenge and measured after 6 hrs relative to control; format: functional; parameters: scale not given: the % may be the effect or the level left
# Mus musculus [20] = experiment: Antiinflammatory activity against TPA-induced ear edema in BALB/c mouse assessed as decrease in weight of ear punches at 5 mg administered topically for 15 mins prior to TPA challenge and measured after 12 hrs relative to control; format: functional; parameters: scale not given: the % may be the effect or the level left
# Mus musculus [21] = experiment: Antiinflammatory activity against TPA-induced ear edema in BALB/c mouse assessed as decrease in weight of ear punches at 5 mg administered topically for 15 mins prior to TPA challenge and measured after 24 hrs relative to control; format: functional; parameters: scale not given: the % may be the effect or the level left
# Mus musculus [22] = experiment: Antiinflammatory activity against TPA-induced ear edema in BALB/c mouse assessed as decrease in weight of ear punches at 5 mg administered topically for 15 mins prior to TPA challenge and measured after 48 hrs relative to control; format: functional; parameters: scale not given: the % may be the effect or the level left
# Mus musculus [23] = experiment: Antiinflammatory activity against TPA-induced ear edema in BALB/c mouse assessed as decrease in weight of ear punches at 200 mM, po administered 15 mins prior to TPA challenge and measured after 24 hrs relative to control; format: functional; parameters: scale not given: the % may be the effect or the level left
# Mus musculus [24] = experiment: Antiinflammatory activity against TPA-induced ear edema in BALB/c mouse assessed as decrease in weight of ear punches at 200 mM, po administered 15 mins prior to TPA challenge and measured after 48 hrs relative to control; format: functional; parameters: scale not given: the % may be the effect or the level left
# Mus musculus [25] = experiment: Antiinflammatory activity against TPA-induced ear edema in BALB/c mouse assessed as decrease in leucocyte infiltration in edema administered topically for 15 mins prior to TPA challenge and measured after 6 hrs by hematoxylin/eosin staining-based microscopic method; format: functional, organism-based
# Procedure, shortened: (§2)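 Female BALB/c mice were pretreated topically at 50–200 mM, then given TPA. Ears were taken at 6 h, fixed in 4% PFA, decalcified in EDTA, paraffin-embedded and sectioned at 4 μm for H&E. Epidermal hyperplasia and dermal leukocyte infiltration were scored in at least five regions at 200×. ANOVA with Dunnett's test.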
# Mus musculus [26] = experiment: Antiinflammatory activity against TPA-induced ear edema in BALB/c mouse assessed as decrease in epidermal hyperplasia in edema administered topically for 15 mins prior to TPA challenge and measured after 6 hrs by hematoxylin/eosin staining-based microscopic method; format: functional, organism-based; procedure, shortened: as §2
# Mus musculus [27] = experiment: Antiinflammatory activity against TPA-induced ear edema in BALB/c mouse assessed as decrease in 18F-FDG uptake in ears administered topically for 15 mins prior to TPA challenge and measured after 24 hrs by microPET-CT imaging method; format: functional, organism-based
# Procedure, shortened: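 CT-guided regions of interest were drawn over the ears, and uptake was expressed as SUVmax and SUVmean. Dosing was 200 mM in DMSO:methylene chloride (20:80) on the ears before topical TPA.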
# Mus musculus [28] = experiment: Antiinflammatory activity against TPA-induced ear edema in BALB/c mouse assessed as decrease in iNOS expression in edema administered topically for 15 mins prior to TPA challenge by immunohistochemical method; format: functional, organism-based
# Mus musculus [29] = experiment: Antiinflammatory activity against TPA-induced ear edema in BALB/c mouse assessed as decrease in COX2 expression in edema administered topically for 15 mins prior to TPA challenge by immunohistochemical method; format: functional, organism-based
# Mus musculus [30] = experiment: Antiinflammatory activity against TPA-induced ear edema in BALB/c mouse assessed as decrease in IkappaBalpha degradation in edema administered topically for 15 mins prior to TPA challenge by immunohistochemical method; format: functional, organism-based
# Mus musculus [31] = experiment: Antiinflammatory activity against TPA-induced ear edema in BALB/c mouse assessed as decrease in IkappaBalpha phosphorylation in edema administered topically for 15 mins prior to TPA challenge by immunohistochemical method; format: functional, organism-based
# Mus musculus [32] = experiment: Antiinflammatory activity against TPA-induced ear edema in BALB/c mouse assessed as decrease in p65 phosphorylation in edema administered topically for 15 mins prior to TPA challenge by immunohistochemical method; format: functional, organism-based
# Mus musculus [33] = experiment: Antiinflammatory activity against TPA-induced ear edema in BALB/c mouse assessed as decrease in p38 phosphorylation in edema administered topically for 15 mins prior to TPA challenge by immunohistochemical method; format: functional, organism-based
# Mus musculus [34] = experiment: Antiinflammatory activity against TPA-induced ear edema in BALB/c mouse assessed as decrease in ERK1/2 phosphorylation in edema administered topically for 15 mins prior to TPA challenge by immunohistochemical method; format: functional, organism-based
# Mus musculus [35] = experiment: Antiinflammatory activity against TPA-induced ear edema in BALB/c mouse assessed as decrease in Akt expression in edema at 50 to 200 mM administered topically for 15 mins prior to TPA challenge by immunohistochemical method; format: functional, organism-based
# Mus musculus [36] = experiment: Antiinflammatory activity against TPA-induced ear edema in BALB/c mouse assessed as decrease in PI3K p85 expression in edema at 50 to 200 mM administered topically for 15 mins prior to TPA challenge by immunohistochemical method; format: functional, organism-based
# Mus musculus [37] = experiment: Antiinflammatory activity against TPA-induced ear edema in BALB/c mouse assessed as decrease in Akt phosphorylation in edema administered topically for 15 mins prior to TPA challenge by immunohistochemical method; format: functional, organism-based
# Mus musculus [38] = experiment: Antiinflammatory activity against TPA-induced ear edema in BALB/c mouse assessed as decrease in PI3K p85 phosphorylation in edema administered topically for 15 mins prior to TPA challenge by immunohistochemical method; format: functional, organism-based
structure (smiles),measurement,setting,value
CC1(C)[C@@H](O[C@H]2O[C@H](C(=O)O)[C@@H](O)[C@H](O)[C@H]2O[C@@H]2O[C@H](C(=O)O)[C@@H](O)[C@H](O)[C@H]2O)CC[C@]2(C)[C@H]3C(=O)C=C4[C@@H]5C[C@@](C)(C(=O)O)CC[C@]5(C)CC[C@@]4(C)[C@]3(C)CC[C@@H]12 [GLYCYRRHIZIN],Activity,Mus musculus [1],31.5%
same,Activity,Mus musculus [2],60.3%
same,Activity,Mus musculus [3],63%
same,Activity,Mus musculus [4],87.7%
same,Activity,Mus musculus [5],Dose-dependent effect
same,Activity,Mus musculus [6],5.6 mg
same,Activity,Mus musculus [7],6.1 mg
same,Activity,Mus musculus [8],5.9 mg
same,Activity,Mus musculus [9],5.9 mg
same,Activity,Mus musculus [10],8 mg
same,Activity,Mus musculus [11],12.3 mg
same,Activity,Mus musculus [12],12.1 mg
same,Activity,Mus musculus [13],7.8 mg
same,Activity,Mus musculus [14],14.6 mg
same,Activity,Mus musculus [15],14.1 mg
same,Activity,Mus musculus [16],13.5 mg
same,Activity,Mus musculus [17],13.1 mg
same,Activity,Mus musculus [18],87.1%
same,Activity,Mus musculus [19],87.7%
same,Activity,Mus musculus [20],87.5%
same,Activity,Mus musculus [21],89.9%
same,Activity,Mus musculus [22],88.7%
same,Activity,Mus musculus [23],66.7%
same,Activity,Mus musculus [24],64.5%
same,Activity,Mus musculus [25],Dose-dependent effect
same,Activity,Mus musculus [26],Dose-dependent effect
same,Activity,Mus musculus [27],Active
same,Activity,Mus musculus [28],Dose-dependent effect
same,Activity,Mus musculus [29],Dose-dependent effect
same,Activity,Mus musculus [30],Dose-dependent effect
same,Activity,Mus musculus [31],Dose-dependent effect
same,Activity,Mus musculus [32],Dose-dependent effect
same,Activity,Mus musculus [33],Dose-dependent effect
same,Activity,Mus musculus [34],Dose-dependent effect
same,Activity,Mus musculus [35],Active
same,Activity,Mus musculus [36],Active
same,Activity,Mus musculus [37],Dose-dependent effect
same,Activity,Mus musculus [38],Dose-dependent effect
